Bioassay records deposited in PubChem by several laboratories.
Shown are actives, neighbours in structure and some others; about 4.9% of the full set was active somewhere.
NF-kB expr up = activators of NF-kB expression in neurons, primary screen, cell-based, HTS | fold change at 12.5 µM | AID 1239, 2008 | human neuronal cells, NF-kB reporter expression; stronger effect = higher value | 190,000 compounds, 1.6% hits; in the data active = fold change above about 3.3
STAT3 activator = IL-6 driven STAT3 reporter potentiators, primary screen, U3A cells, luciferase, luminescence, MLSCN library | activation (% of control), % at 5.6 µM | AID 871, 2007 | 190,000 compounds, 0.91% hits | IL-6 STAT3-luciferase reporter; 100% = signal with IL-6 EC80 alone;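 active = activation above the screen-wide mean of compound activation plus 3 SD, cut at about 130% in these data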
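Material: STAT1-lacking human U3A cells, STAT3 luciferase reporter | Benchmarks: IL-6-only wells as 100% reference | Probe or stimulus: IL-6 (33 ng/mL) | Timing: Compound 1 h, then IL-6 6 h at 37 °C | Detection: Luminescence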
APP 5'UTR act = activators of APP 5'UTR luciferase reporter, primary screen, SH-SY5Y cells; SH-SY5Y APP 5'UTR luciferase reporter, luminescence; zero percent = DMSO vehicle wells; activation, % at 2 µM; 190,000 compounds, 1% hits; AID 1276, 2008;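 active = activation above a set limit, based on mean plus 3 SD of controls, cut at about 140% in these data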
STAT1 inh = STAT1 signaling inhibitors, primary screen, cell-based, HTS, luciferase reporter. NIH 3T3 STAT1-luciferase reporter, IFN-gamma, luminescence. inhibition, % at 5.5 µM. 200,000 compounds, 0.35% hits. AID 920, 2007;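 active = inhibition above a set limit, the mean inhibition across all tested compounds plus 3 SD, cut at about 34% in these data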
STAT3 blocker = IL-6 driven STAT3 reporter inhibitors, primary screen, U3A cells, luciferase, luminescence, MLSCN library. inhibition, % at 5.5 µM. 190,000 compounds, 0.89% hits. IL-6 STAT3-luciferase reporter; host cell line lacks STAT1. AID 862, 2007;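 active = inhibition above the mean inhibition across all screened compounds plus 3 SD, cut at about 44% in these data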
STAT1 act = STAT1 signaling activators, primary screen, cell-based, HTS, luciferase reporter | activation (% of control), % at 5.5 µM | NIH 3T3 STAT1-luciferase reporter, IFN-gamma, luminescence; 100% = IFN-gamma alone, no compound | 200,000 compounds, 2.6% hits | AID 932, 2007;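 active = activation above the screen-wide mean activation plus 3 SD, cut at about 130% in these data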
STAT1 act conf = STAT1 signaling activators, confirmation, cell-based, HTS, luciferase reporter. shares compounds with STAT1 act. NIH 3T3 STAT1-luciferase reporter, IFN-gamma potentiation, luminescence; 100% = IFN-gamma EC80 alone, no compound. activation (% of control), % at 5.7 µM. 1,200 compounds, 97% hits;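 active = activation above a set limit carried over from the earlier primary STAT1 screen, cut at about 140% in these data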
NFkB act = NF-kB reporter activators, TNF-alpha stimulated, counter-screen for STAT1 activator project, cell-based, HEK293T, luciferase luminescence; activation (% of control), % at 5.7 µM; 1,200 compounds, 43% hits; 100% = TNF-alpha with vehicle only; shares compounds with STAT1 act;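 active = activation above the mean of solvent-only control wells plus 3 SD, set per campaign, cut at about 130% in these data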;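 also: TNF-alpha given at a submaximal dose yielding about 80% of full reporter signal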
STAT3 act 2 = STAT3 reporter activation by STAT1 hits, confirmation, counter-screen for STAT1 activator project, U3A cells, luciferase, luminescence; shares compounds with STAT1 act; IL-6; cells lack STAT1; 100 = IL-6 alone, no compound effect; activation (% of control), % at 5.7 µM; 1,200 compounds, 46% hits; AID 1316, 2008;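 active = activation above the solvent-only control well mean plus 3 SD, set per plate batch, cut at about 110% in these data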;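 also: higher means more STAT3 reporter activation so hits are non-selective activators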
Each line names hits and unclear results; the compound was inactive in the other large screens (follow-up assays come after a bar, where shown).

Cc1ccc2ccc(C(Nc3ccccn3)c3ccccc3)c(O)c2n1 (stereo not drawn)	none
Cc1c(NC(=S)N2CCN(c3ccc(F)cc3)CC2)c(=O)n(-c2ccccc2)n1C	none
O=C(N/C=C/n1cnc2cc(C(F)(F)F)ccc21)c1ccccc1	none
CN(C)c1ccc(/C=N/NC(=O)c2ccco2)cc1	NF-kB expr up 5.6, STAT1 act 160 | STAT1 act conf 174 | NFkB act inactive | STAT3 act 2 inactive
COCCNCC(=O)Nc1nc(C)cs1	none
CC(/C=N/NC(=O)c1sc(N)nc1C)=C\c1ccccc1	STAT1 act 153 | STAT1 act conf 146 | NFkB act inactive | STAT3 act 2 inactive
CN(C)S(=O)(=O)c1ccc2nc(NC(=O)c3cccs3)sc2c1	NF-kB expr up 3.51, STAT1 act 153.1 | STAT1 act conf 178.7 | NFkB act inactive | STAT3 act 2 116.9
N/C(=N\OC(=O)c1ccc(F)cc1)c1ccccc1	NF-kB expr up 3.49, STAT1 act 156.9 | STAT1 act conf 195.8 | NFkB act inactive | STAT3 act 2 115.9
Cc1ccc(C)c(N2CCN(C(=O)c3csc4ccccc34)CC2)c1	none
CCCCCCOc1ccc(/C(N)=N/O)cc1	NF-kB expr up 6.8, STAT1 act 161 | STAT1 act conf 157 | NFkB act inactive | STAT3 act 2 121
Cc1ccc(/C(N)=N/OC(=O)c2ccc(F)cc2)cc1	NF-kB expr up 7.94, STAT1 act 153.3 | STAT1 act conf 173.4 | NFkB act 135.1 | STAT3 act 2 inactive
CCOC(=O)C1CCN(CC(=O)Nc2c(C(=O)OC)[nH]c3ccccc23)CC1	none
Cc1cc(N/N=C/c2c(O)ccc3ccccc23)nc(-c2ccccc2O)n1	none
O=C(NC1=NCCS1)c1sc2ccccc2c1Cl	NF-kB expr up 7.1, APP 5'UTR act 146, STAT1 act 173 | STAT1 act conf 210 | NFkB act inactive | STAT3 act 2 116
CO/N=C/CC(=O)c1cnc(-c2ccc(Cl)cc2)s1	none
CCOC(=O)c1ccc(Nc2cnc3ccccc3n2)cc1	NF-kB expr up 5, APP 5'UTR act 136, STAT1 act 171 | STAT1 act conf 194 | NFkB act 139 | STAT3 act 2 114
CC(=O)c1ccc(NCC2COc3ccccc3O2)c([N+](=O)[O-])c1 (stereo not drawn)	APP 5'UTR act 145, STAT1 act 159 | STAT1 act conf 229 | NFkB act 140 | STAT3 act 2 220
O=C(c1ccc(OC2CCN(Cc3ccccn3)CC2)cc1)N1CCCC(O)C1 (stereo not drawn)	none
CCOC(=O)c1nn(-c2ccc(OCC)cc2)c2nc(-c3ccco3)c(C#N)c(=O)n12	none
Cc1c(C(=O)Nc2ccc(Br)cc2)cnn1C	STAT1 act 152 | STAT1 act conf 159 | NFkB act inactive | STAT3 act 2 118
COc1cccc2cc(C(N)=O)oc12	none
O=C(Nc1ccc(-c2nc3ccccc3o2)cc1)c1cccnc1	STAT1 act 166 | STAT1 act conf 185 | NFkB act 146 | STAT3 act 2 inactive
O=C1c2ccccc2C(=O)N1CCCCN(C(=O)c1cc2ccccc2oc1=O)c1ccc(F)cc1F	none
O=C(N/N=C\c1cccc(Cl)c1)c1n[nH]c2c1CCCC2	APP 5'UTR act 156, STAT1 act 170 | STAT1 act conf 212 | NFkB act inactive | STAT3 act 2 inactive
O=C(Nc1ccc2nsnc2c1)c1ccc2c(c1)OCO2	NF-kB expr up 7, APP 5'UTR act 150, STAT1 act 154 | STAT1 act conf 214 | NFkB act inactive | STAT3 act 2 inactive
COc1ccccc1C(=O)N/C(=C\c1ccc2c(c1)OCO2)C(=O)NCCc1nc2ccccc2[nH]1	none
O=C(Nn1cc(C(=O)Nc2ccccc2F)c2ccccc2c1=O)c1cnccn1	none
O=c1oc2cc(O)ccc2cc1-c1nc2c(s1)CCc1ccccc1-2	none
O=P(O)(CN1CCCCCC1)CN1CCCCCC1	STAT1 act 153 | STAT1 act conf inactive | NFkB act inactive | STAT3 act 2 inactive
c1cncc(-c2nc3cc4ccccc4cc3[nH]2)c1	APP 5'UTR act 154, STAT1 act 156 | STAT1 act conf 226 | NFkB act inactive | STAT3 act 2 inactive
Cc1ccc2nc(NC(=O)c3ccc(Cl)s3)sc2c1	NF-kB expr up 5.3, STAT1 act 152 | STAT1 act conf 249 | NFkB act 138 | STAT3 act 2 inactive
O=C1CC(/C=C/c2ccccn2)=Nc2ccccc2N1	none
CC(C)CC(=O)Nc1ccc2c(c1)oc1ccccc12	NF-kB expr up 6.1, APP 5'UTR act 173, STAT1 act 152 | STAT1 act conf 190 | NFkB act 134 | STAT3 act 2 inactive
CC(=O)Nc1ccc(CN2CCCC(C(=O)c3ccc(C(F)(F)F)cc3)C2)cc1 (stereo not drawn)	none
c1ccc(OCc2noc(CN3CCC(C4CCCCC4)C3)n2)cc1 (stereo not drawn)	none
Cc1ccc(CNC(=O)c2nn(C)c(C)c2[N+](=O)[O-])cc1	none
CN(Cc1ccccc1)C(=O)c1ccc2c(c1)NC(=O)C(N1CCOCC1)S2 (stereo not drawn)	none
COc1cc(NC(=O)c2csc3c2CCCC3)ncn1	NF-kB expr up 3.3, STAT1 act 171 | STAT1 act conf 193 | NFkB act inactive | STAT3 act 2 inactive
COc1ccc2cc(CCNC(=O)c3cccs3)c(=O)[nH]c2c1	NF-kB expr up 6.1, STAT1 act 159 | STAT1 act conf 193 | NFkB act 140 | STAT3 act 2 inactive
Cc1ccn2c(c1)nc(=S)n2C(=O)c1ccco1	NF-kB expr up 8.5, APP 5'UTR act 161, STAT1 act 217 | STAT1 act conf 193 | NFkB act 152 | STAT3 act 2 122
